Results from ChEMBL document CHEMBL1140697, “Synthesis and evaluation in monkey of two sensitive 11C-labeled aryloxyanilide ligands for imaging brain peripheral benzodiazepine receptors in vivo” (J Med Chem, 2008).

Tests used:
[1] = Lipophilicity, log D of the compound; assay type: physicochemical; details: octanol/water
Procedure, shortened: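 The ¹¹C-ligand (~300 µCi) in saline with 5% ethanol was mixed with sodium phosphate buffer (0.15 M, pH 7.4). Six 1 mL aliquots were each vortexed 1 min with buffer-pre-equilibrated n-octanol, centrifuged 1 min, and 200 µL of each phase was γ-counted. Aqueous counts were corrected by radio-HPLC for the unchanged fraction. LogD = log(cpm octanol/corrected cpm aqueous); mean ± SD of six determinations.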

[2] = Binding affinity to PBR in rhesus monkey mitochondrial tissue; parameters: species or system Macaca mulatta
Procedure, shortened: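 Mitochondrial fractions (rat, rhesus monkey or human) were incubated with [³H]PK 11195 (0.38 nM final) and eight test-ligand concentrations for 2 h at 4 °C. Samples were filtered on PEI-presoaked GF/B filters, washed with ice-cold buffer and counted. Nonspecific binding was taken at the top inhibitor level (0.1–0.3 µM). Triplicate curves were run in two independent experiments. IC₅₀ was converted to K_i by Cheng–Prusoff, using K_D from homologous PK 11195 displacement.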

[3] = system: Plasma; assay: Drug level in rhesus monkey plasma; assay type: ADME, cell-free, Macaca mulatta
[4] = Stability in monkey whole blood >30 mins; assay type: ADME, tissue-based, Macaca mulatta; details: rhesus monkey, read-out: Stability
Procedure, shortened: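 The radioligand was incubated with monkey blood for >30 min. Radioactivity extracted from the plasma was analysed by radio-HPLC to give the percentage of unchanged radioligand, reported as mean ± SD.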

[5] = biological target: Translocator protein (Rattus norvegicus, UniProt P16257); assay: Binding affinity to PBR in Sprague-Dawley rat mitochondrial tissue
Sequence of Translocator protein (Rattus norvegicus, UniProt P16257) (P16257 whole entry, looked up): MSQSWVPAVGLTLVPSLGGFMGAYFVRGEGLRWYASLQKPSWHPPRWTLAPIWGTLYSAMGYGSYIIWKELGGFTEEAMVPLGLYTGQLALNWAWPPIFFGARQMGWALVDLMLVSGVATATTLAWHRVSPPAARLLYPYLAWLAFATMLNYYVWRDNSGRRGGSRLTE

[6] = Stability in sodium phosphate buffer at pH 7.4 after 2.5 hrs; assay type: physicochemical; details: read-out: Stability
Procedure, shortened: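 Radioligand stored in 0.15 M sodium phosphate buffer, pH 7.4, for 2.5 h; radiochemical stability measured by radio-HPLC as percent of radioactivity remaining as unchanged radioligand; n = 4.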

[7] = system: Plasma; assay: Drug level in rhesus monkey plasma assessed as cell distribution; assay type: ADME, cell-free, Macaca mulatta
[8] = biological target: Translocator protein (Homo sapiens, UniProt P30536); assay: Binding affinity to PBR in human mitochondrial tissue
Sequence of Translocator protein (Homo sapiens, UniProt P30536) (P30536 whole entry): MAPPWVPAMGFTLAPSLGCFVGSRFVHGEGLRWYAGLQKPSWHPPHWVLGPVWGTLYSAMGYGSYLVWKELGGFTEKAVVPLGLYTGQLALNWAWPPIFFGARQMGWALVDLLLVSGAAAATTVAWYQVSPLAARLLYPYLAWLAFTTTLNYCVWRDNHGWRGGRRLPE

[9] = system: Plasma; assay: Biodistribution in rat plasma at 1.43 mCi, iv after 30 mins; assay type: ADME, organism-based; details: in vivo, 0.5 h
Procedure, shortened: (§1)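 Rats received the ¹¹C-radioligand iv with varying carrier mass (µg/kg) and were sampled 30 min later. Plasma and brain homogenate were extracted into acetonitrile and analysed by reverse-phase radio-HPLC (C18; MeOH/H₂O/Et₃N, 1.5 mL/min), reporting % radioactivity as unchanged radioligand. Extraction recovery was recorded. Replicate HPLC analyses were run on one sample per rat.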

[10] = Biodistribution in rhesus monkey plasma free fraction of blood; assay type: ADME, organism-based, Macaca mulatta
[11] = system: Plasma; assay: Biodistribution in rat plasma at 0.472 mCi, iv after 30 mins; assay type: ADME, organism-based; details: in vivo, 0.5 h; procedure, shortened: as §1
[12] = biological target: GABA A receptor alpha-6/beta-2/gamma-2 (Homo sapiens, UniProt P18507+P47870+Q16445); assay: Binding affinity to GABA alpha-6-beta-2-gamma-2 receptor; assay type: protein-complex assay
Procedure, shortened: (§2)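 K_i values at central benzodiazepine (GABA_A) receptor subtypes were determined in radioligand binding assays within the NIMH PDSP screen.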

[13] = biological target: GABA A receptor alpha-2/beta-2/gamma-2 (Homo sapiens, UniProt P18507+P47869+P47870); assay: Binding affinity to GABA alpha-2-beta-2-gamma-2 receptor; assay type: protein-complex assay; procedure, shortened: as §2
Sequence of GABA A receptor alpha-2/beta-2/gamma-2 (P47870 whole entry): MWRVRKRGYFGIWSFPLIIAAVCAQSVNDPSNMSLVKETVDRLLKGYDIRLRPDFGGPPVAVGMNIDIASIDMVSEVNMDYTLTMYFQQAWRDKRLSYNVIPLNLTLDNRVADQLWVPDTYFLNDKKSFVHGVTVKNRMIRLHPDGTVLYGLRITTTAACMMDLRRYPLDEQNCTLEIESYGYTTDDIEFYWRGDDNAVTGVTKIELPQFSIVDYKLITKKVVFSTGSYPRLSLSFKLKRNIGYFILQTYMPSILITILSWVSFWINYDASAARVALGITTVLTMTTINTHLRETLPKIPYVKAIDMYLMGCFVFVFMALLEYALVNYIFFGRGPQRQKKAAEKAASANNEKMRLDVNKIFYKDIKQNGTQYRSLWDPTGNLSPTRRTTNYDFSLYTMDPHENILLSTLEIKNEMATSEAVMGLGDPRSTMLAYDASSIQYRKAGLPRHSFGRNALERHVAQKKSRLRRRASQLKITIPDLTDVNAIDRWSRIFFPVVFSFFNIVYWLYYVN
Sequence of GABA A receptor alpha-2/beta-2/gamma-2 (P18507 whole entry): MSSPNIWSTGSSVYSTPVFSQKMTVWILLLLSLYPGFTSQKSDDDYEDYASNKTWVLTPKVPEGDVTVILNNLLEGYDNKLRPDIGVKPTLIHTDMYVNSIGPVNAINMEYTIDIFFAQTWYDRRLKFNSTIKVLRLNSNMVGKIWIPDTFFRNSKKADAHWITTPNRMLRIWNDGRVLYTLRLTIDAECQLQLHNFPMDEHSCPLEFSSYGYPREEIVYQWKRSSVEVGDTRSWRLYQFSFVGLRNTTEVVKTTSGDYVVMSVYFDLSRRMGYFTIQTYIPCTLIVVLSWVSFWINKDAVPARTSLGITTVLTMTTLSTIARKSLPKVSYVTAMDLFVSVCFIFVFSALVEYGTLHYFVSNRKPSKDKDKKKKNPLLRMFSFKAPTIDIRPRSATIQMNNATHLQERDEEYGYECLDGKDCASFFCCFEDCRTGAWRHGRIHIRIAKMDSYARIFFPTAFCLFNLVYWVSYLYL
Sequence of GABA A receptor alpha-2/beta-2/gamma-2 (P47869 whole entry): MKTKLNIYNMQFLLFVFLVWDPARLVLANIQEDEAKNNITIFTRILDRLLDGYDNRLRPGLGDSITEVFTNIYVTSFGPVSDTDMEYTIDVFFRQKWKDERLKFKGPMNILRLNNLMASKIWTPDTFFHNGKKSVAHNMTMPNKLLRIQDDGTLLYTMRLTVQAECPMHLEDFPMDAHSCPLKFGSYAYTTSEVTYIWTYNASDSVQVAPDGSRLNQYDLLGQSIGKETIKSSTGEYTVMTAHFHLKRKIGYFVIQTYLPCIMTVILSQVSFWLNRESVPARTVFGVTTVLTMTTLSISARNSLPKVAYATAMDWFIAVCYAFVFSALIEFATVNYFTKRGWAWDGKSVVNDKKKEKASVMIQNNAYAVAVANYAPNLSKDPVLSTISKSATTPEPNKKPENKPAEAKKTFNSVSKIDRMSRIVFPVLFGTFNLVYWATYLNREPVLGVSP

[14] = Stability in Sprague-Dawley rat brain after 2 hrs; assay type: ADME, tissue-based; details: read-out: Stability
Procedure, shortened: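 The radioligand was incubated with rat brain homogenate in saline for 2 h at 37 °C. The percentage of unchanged radioligand was then determined by radio-HPLC.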

[15] = system: Rattus norvegicus; assay: Biodistribution in rat urine at 2.34 mCi, iv after 30 mins; assay type: ADME, organism-based; details: in vivo, 0.5 h
[16] = system: Plasma; assay: Biodistribution in rat plasma at 2.34 mCi, iv after 30 mins; assay type: ADME, organism-based; details: in vivo, 0.5 h; procedure, shortened: as §1
[17] = system: Brain; assay: Biodistribution in rat brain at 0.472 mCi, iv after 30 mins; assay type: ADME, organism-based; details: in vivo, 0.5 h
[18] = biological target: Kappa-type opioid receptor (Homo sapiens, UniProt P41145); assay: Binding affinity to kappa opioid receptor
Sequence of Kappa-type opioid receptor (P41145 whole entry): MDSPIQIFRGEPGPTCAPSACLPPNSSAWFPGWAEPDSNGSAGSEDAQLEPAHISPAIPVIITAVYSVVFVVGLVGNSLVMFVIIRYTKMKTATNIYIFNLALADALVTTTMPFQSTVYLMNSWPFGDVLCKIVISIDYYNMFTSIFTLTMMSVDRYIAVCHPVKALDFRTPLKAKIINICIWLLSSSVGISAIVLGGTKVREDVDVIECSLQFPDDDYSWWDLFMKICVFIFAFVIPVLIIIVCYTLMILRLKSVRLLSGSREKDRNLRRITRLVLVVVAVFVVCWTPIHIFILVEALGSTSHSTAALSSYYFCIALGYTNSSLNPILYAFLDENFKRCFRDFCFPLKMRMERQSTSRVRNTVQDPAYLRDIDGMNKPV

[19] = biological target: GABA A receptor alpha-1/beta-1/gamma-2 (Homo sapiens, UniProt P14867+P18505+P18507); assay: Binding affinity to GABA alpha-1-beta-1-gamma-2 receptor; assay type: protein-complex assay; procedure, shortened: as §2
Sequence of GABA A receptor alpha-1/beta-1/gamma-2 (P14867 whole entry): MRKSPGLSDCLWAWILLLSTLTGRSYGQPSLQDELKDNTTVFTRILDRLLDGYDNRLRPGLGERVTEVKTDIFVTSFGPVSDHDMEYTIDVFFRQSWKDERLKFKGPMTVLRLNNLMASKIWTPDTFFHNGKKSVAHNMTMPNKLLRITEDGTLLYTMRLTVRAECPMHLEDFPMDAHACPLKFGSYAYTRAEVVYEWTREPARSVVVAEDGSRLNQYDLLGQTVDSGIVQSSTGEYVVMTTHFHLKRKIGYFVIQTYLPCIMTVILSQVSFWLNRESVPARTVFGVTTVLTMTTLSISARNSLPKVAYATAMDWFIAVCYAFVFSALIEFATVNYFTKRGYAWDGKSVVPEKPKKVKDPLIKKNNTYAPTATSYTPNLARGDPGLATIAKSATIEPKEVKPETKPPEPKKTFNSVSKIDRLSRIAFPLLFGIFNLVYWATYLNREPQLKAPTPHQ
Sequence of GABA A receptor alpha-1/beta-1/gamma-2 (P18507 whole entry): as the sequence (P18507 whole entry) above
Sequence of GABA A receptor alpha-1/beta-1/gamma-2 (P18505 whole entry): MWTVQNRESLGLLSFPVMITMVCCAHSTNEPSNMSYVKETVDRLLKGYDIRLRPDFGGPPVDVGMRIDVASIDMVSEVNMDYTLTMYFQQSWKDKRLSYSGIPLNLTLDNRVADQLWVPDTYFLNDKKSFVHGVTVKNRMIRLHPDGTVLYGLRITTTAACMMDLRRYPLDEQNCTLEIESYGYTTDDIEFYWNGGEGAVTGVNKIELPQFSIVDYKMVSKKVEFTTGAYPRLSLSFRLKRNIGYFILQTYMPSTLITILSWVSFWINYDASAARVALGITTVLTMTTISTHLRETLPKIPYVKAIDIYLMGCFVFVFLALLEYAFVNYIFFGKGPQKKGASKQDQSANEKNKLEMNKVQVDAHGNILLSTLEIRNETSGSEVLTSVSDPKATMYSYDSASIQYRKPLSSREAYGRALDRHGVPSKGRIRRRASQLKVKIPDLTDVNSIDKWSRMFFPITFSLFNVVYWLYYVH

[20] = biological target: GABA A receptor alpha-5/beta-3/gamma-2 (Rattus norvegicus, UniProt P18508+P19969+P63079); assay: Binding affinity to GABA alpha-5-beta-2-gamma-2 receptor; assay type: protein-complex assay, Homo sapiens; procedure, shortened: as §2
Sequence of GABA A receptor alpha-5/beta-3/gamma-2 (P18508 whole entry): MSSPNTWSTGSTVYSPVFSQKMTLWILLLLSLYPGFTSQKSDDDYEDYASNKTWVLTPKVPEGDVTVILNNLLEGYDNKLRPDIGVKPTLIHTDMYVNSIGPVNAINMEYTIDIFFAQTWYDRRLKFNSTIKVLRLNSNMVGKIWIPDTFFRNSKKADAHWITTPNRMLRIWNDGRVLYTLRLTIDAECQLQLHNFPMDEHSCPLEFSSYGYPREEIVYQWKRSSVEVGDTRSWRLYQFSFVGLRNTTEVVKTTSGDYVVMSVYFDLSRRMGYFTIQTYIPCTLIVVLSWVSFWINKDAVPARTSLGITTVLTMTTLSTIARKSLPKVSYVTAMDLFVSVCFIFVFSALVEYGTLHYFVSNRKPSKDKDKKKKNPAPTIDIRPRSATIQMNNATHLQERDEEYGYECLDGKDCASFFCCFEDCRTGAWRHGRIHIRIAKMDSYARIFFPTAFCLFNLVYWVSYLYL
Sequence of GABA A receptor alpha-5/beta-3/gamma-2 (P19969 whole entry): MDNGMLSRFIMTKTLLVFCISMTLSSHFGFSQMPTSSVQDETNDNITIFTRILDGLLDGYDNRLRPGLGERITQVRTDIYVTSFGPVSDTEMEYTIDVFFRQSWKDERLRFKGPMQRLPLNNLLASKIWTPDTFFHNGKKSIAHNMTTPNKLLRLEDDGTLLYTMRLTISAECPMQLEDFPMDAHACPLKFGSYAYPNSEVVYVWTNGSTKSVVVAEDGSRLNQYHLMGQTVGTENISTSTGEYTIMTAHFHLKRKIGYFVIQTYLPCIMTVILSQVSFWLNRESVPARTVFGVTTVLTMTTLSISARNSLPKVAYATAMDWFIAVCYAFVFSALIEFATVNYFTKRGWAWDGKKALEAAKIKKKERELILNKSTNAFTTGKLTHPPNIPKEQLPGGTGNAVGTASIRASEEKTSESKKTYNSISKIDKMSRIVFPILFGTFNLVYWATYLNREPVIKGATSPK
Sequence of GABA A receptor alpha-5/beta-3/gamma-2 (P63079 whole entry): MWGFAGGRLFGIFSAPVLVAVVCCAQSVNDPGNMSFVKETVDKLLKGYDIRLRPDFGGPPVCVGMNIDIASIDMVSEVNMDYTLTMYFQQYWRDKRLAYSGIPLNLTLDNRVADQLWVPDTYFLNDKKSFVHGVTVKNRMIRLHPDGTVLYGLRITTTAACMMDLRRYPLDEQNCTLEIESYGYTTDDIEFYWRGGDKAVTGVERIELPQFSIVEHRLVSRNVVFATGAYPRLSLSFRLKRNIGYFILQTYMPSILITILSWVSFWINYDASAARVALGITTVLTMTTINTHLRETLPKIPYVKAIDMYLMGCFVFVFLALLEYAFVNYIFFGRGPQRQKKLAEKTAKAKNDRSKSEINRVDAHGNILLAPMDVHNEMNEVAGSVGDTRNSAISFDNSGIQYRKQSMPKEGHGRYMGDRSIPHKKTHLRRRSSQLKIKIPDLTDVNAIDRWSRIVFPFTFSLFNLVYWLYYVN

Row | Compound | logD [1] | Ki [2] | Drug uptake [3] | remaining at 0.5 h [4] | Ki [5] | remaining at 2.5 h [6] | Drug uptake [7] | Ki [8] | Drug uptake [9] | fraction unbound [10] | Drug uptake [11] | Ki [12] | Ki [13] | remaining at 2 h [14] | Drug uptake [15] | Drug uptake [16] | Drug uptake [17] | Ki [18] | Ki [19] | Ki [20]
1 | CC[C@H](C)N([11CH3])C(=O)c1cc2ccccc2c(-c2ccccc2Cl)n1 | 3.97 | 4.35 nM | – | – | – | – | – | – | – | – | – | – | – | – | – | – | – | – | – | –
2 | CC(=O)N(Cc1ccccc1C(=O)O[11CH3])c1ccccc1Oc1ccccc1 | 3.9 | 0.254 nM | 36.7% | 96.5% | 0.0978 nM | 99.9% | 63.3% | 1.4 nM | 3.4% | 0.0015 | – | – | – | – | – | – | – | – | – | –
3 | CC(=O)N(Cc1ccccc1O[11CH3])c1cnccc1Oc1ccccc1 | 3.01 | 0.944 nM | 33.2% | 95.8% | 0.68 nM | 99% | 66.8% | 2.47 nM | – | 0.056 | 4.2% | > 10000 nM | > 10000 nM | 99.8% | 0.39% | 2.4% | 97.6% | 2200 nM | > 10000 nM | > 10000 nM
